Screening data as filed in PubChem BioAssay.
Sampled rows, rich in hits. Any-hit rate of the full collection: about 2.3%.
EBNA-1 inhibitor: EBNA-1 DNA-binding inhibitors, primary screen, biochemical, fluorescence polarization; inhibition, % at 14.8 µM; 0.34% of 300,000 active; AID 1950, 2009; in the data active = inhibition above about 28%
EBV gp42 inh: Epstein-Barr virus gp42 inhibitors, primary screen, biochemical, uHTS, fluorescence polarization. 0.42% of 220,000 active. Glycoprotein 42 (Epstein-Barr virus (strain AG876)), Q1HVG2. AID 1085, 2008. Fluorescence polarization binding assay, mP read-out. inhibition, % (tested at 21.74 µM); in the data active = inhibition above about 50%
ZTA counter: counter-screen for EBNA-1 inhibitors: inhibitors of Epstein-Barr virus ZTA. ZTA-DNA binding, fluorescence polarization. P03206. inhibition, % at 11 µM. 0.15% of 320,000 active. AID 2234; in the data active = inhibition above about 33%
Target sequence (P03206 whole entry, looked up): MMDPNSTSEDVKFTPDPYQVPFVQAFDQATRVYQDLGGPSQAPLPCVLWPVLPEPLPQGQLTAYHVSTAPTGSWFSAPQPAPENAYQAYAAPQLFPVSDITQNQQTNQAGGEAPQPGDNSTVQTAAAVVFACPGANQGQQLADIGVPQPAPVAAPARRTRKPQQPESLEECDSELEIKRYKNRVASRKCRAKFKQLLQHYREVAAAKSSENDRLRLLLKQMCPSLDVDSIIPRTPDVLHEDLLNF
GPR7 antag: GPR7 receptor antagonists, primary screen, cell-based, fluorescence, single concentration. GPR7-expressing cells, fluorescence antagonist assay. inhibition, % at 4.4 µM. 1.1% of 290,000 active; in the data active = inhibition above about 16%, passing the limit was not always enough;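 note: cells stimulated with the agonist NPW; 0% = agonist with vehicle and 100% = vehicle without agonist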
Target sequence (P48145 whole entry, looked up): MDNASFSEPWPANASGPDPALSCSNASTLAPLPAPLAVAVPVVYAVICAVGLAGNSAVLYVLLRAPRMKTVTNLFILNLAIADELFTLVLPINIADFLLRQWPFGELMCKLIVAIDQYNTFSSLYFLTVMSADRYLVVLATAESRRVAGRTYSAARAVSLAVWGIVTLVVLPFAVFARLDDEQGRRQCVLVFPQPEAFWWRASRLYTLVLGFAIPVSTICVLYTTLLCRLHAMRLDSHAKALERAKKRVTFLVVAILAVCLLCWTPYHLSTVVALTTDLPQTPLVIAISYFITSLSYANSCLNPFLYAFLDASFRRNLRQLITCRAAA
HCV NS3 hel inh: inhibitors of HCV NS3 helicase, primary screen, biochemical, Cy5 molecular beacon fluorescence. NS3 helicase DNA unwinding. inhibition, % at 10.9 µM. 0.56% of 290,000 active. AID 1800, 2009;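 active = inhibition above the mean of all tested compounds plus 3 SD, set per campaign, cut at about 35% in these data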;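 note: 0% = DMSO wells and 100% = thioflavine S control wells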
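Assay system: hepatitis C virus NS3 helicase domain fragment enzyme. Also added: annealed dual-labelled DNA beacon duplex, ATP-started. Timing: 1 h reaction at 25 °C, ATP-initiated. Technique: Cy5 fluorescence at 0 and 60 min, beacon hairpin quenching. Evaluation: % inhibition of unwinding. Replication: one well per compound.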
core dimer inh: inhibitors of HCV core protein dimerization, primary screen, biochemical, TR-FRET, high-throughput; TR-FRET GST/Flag-core106 dimerization, 1536-well; inhibition, % at 5 µM; 0.33% of 300,000 active;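 active = inhibition above the mean of all tested compounds plus 3 SD, set per screening campaign, cut at about 45% in these data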
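System – GST-tagged and Flag-tagged HCV core protein residues 1-106 · Repeats – one well for each compound · Technique – TR-FRET 671 and 617 nm emission · Doses – one concentration, 5 µM, in 0.5% DMSO · Times – 4 h, 22.5 °C incubation · Also added – Eu donor and XL665 acceptor anti-tag antibodies · Measure – percent inhibition of core106 dimerization signal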
* hit, by the source's call; . = not tested or not shown; + = active, no number.

SMILES	EBNA-1 inhibitor	EBV gp42 inh	ZTA counter	GPR7 antag	HCV NS3 hel inh	core dimer inh
Cc1cc[n+](-c2[nH]c(=O)sc2/C=N/N=C(\[O-])c2ccccc2)cc1C	.	136.8*	.	-10.6	5.1	.
CCOC(=O)c1ccc(N2C(=O)C3C(C2=O)C(C(=O)c2ccc(Cl)cc2)N2CCCC32)cc1 (centres undefined)	2.7	93.6*	-3.7	6.7	28.6	74.2*
C=C1CCN([C@H](C(=O)NCc2ccc(Cl)c(Cl)c2)C(C)C)S(=O)(=O)c2ccccc21	0.3	-17.6	5.8	.	.	3.9
O=C(Nc1ccc(-c2nc3ccccc3s2)c(OC(=O)c2ccccc2)c1)c1ccccc1	10.7	-3.2	6.0	0.3	11.2	57.7*
COc1cccc(CN2CCC(C(=O)N3CCC(C)CC3)CC2)c1	0.3	-3.0	14.2	19.7	1.8	-0.1
COC(=O)c1ccc(Oc2coc3cc(OCc4ccc([N+](=O)[O-])cc4)ccc3c2=O)cc1	3.1	-22.1	5.0	-4.2	12.4	67.6*
Cc1cc2c(cc1S(=O)(=O)N1CCCCC1)OCC(=O)N2	4.8	.	-1.7	-1.0	15.1	-3.1
O=C(NCCc1ccccc1)c1ccccc1NC(=O)C1CCCO1 (centres undefined)	1.7	-18.5	-9.7	19.7*	-2.8	5.2
O=C(COC(=O)c1cc(S(=O)(=O)N2CCOCC2)ccc1O)NCCc1ccccc1	2.4	-9.0	1.2	3.5	9.5	5.6
CC1CC=C2C(C#N)=C(N)C(C#N)(C#N)C(c3cccs3)C2C1 (centres undefined)	-14.0	51.7*	7.2	11.2	4.2	5.6
Cc1ccc(/C(O)=C2\C(=O)C(=O)N(c3cc(C)on3)C2c2cccc(Br)c2)cc1 (centres undefined)	-6.2	8.4	3.5	3.5	23.1	7.0
CN(Cc1ccc(Br)cc1)CC(O)COc1cccc(Br)c1 (centres undefined)	-4.1	.	-5.5	3.8	-64.3	5.4
O=C(Nc1ccc(N2CCOCC2)nc1)c1cccs1	-2.5	3.5	-3.2	-0.8	6.1	-0.2
Cc1ccc(-c2noc(CCC(=O)NCCCN3CCN(c4ccc(F)cc4)CC3)n2)cc1	-13.6	-8.4	5.4	5.3	-44.7	-13.7
Cc1cccc(N2CC(C(=O)Nc3nnc(SCC(=O)NCC4CCCO4)s3)CC2=O)c1 (centres undefined)	-6.7	.	-2.6	-21.1	19.7	65.1*
O=C(ONc1ccc(N=NC(=O)c2ccccc2O)cc1)c1ccccc1	4.9	88.9*	-4.5	-8.7	7.5	-6.3
Cc1cc(C)c(C#N)c(SCC(=O)N2CCCCC2)n1	-6.9	119.3*	-6.7	-13.7	-1.3	-5.3
Cc1ccc(NC(=O)c2cc(C(C)(C)C)nn2Cc2ccccc2)cc1	-2.8	-2.7	6.4	-20.3	-6.7	-2.0
CCOc1ccccc1N1Cc2cc(C)c(C)cc2C1	-7.4	-10.9	-14.8	-15.2	-4.5	66.7*
CCCCOC(=O)C(C#N)c1nc2ccccc2nc1N1CCOCC1 (centres undefined)	11.7	-4.5	12.0	-11.1	-2.6	-10.7
Cc1nn(CC(=O)Nc2ccccc2)c(=O)c2ccccc12	11.3	-0.6	9.2	-8.5	8.8	1.9
CCOC(=O)N1CC=C2C(C#N)=C(N)C(C#N)(C#N)[C@H](c3cccs3)C2C1 (some centres undefined)	2.7	-6.5	9.0	-9.0	1.7	9.2
Cc1ccc2nc(N3CCN(S(=O)(=O)c4ccc5c(c4)OCCO5)CC3)c(C#N)cc2c1	11.5	-40.5	1.4	-7.3	-6.9	59.2*
CCOc1ccc(CN(C)C(=O)CNC(=O)C2CCCCC2)cc1OC	4.5	.	-1.6	-10.0	-1.9	9.4
Cc1sc2nc(CSc3ccc([N+](=O)[O-])c(C(F)(F)F)c3)[nH]c(=O)c2c1C	7.3	-40.5	-15.1	-2.5	11.0	5.5
SMILES	EBNA-1 inhibitor	EBV gp42 inh	ZTA counter	GPR7 antag	HCV NS3 hel inh	core dimer inh
O=C(Nc1ccccc1)Nc1cc([N+](=O)[O-])ccc1F	2.9	-1.4	8.9	4.6	8.9	1.1
Cn1cnnc1SCc1ccc(-c2ccc(Br)cc2)o1	2.6	1.1	11.7	-1.3	23.8	64.0*
CN(C)c1nc(Oc2ccc(OCCOc3ccccc3)nn2)nc(N(C)C)n1	-5.7	-1.6	-5.7	-12.2	8.7	1.8
O=C(Nc1nnc(C2=COCCO2)o1)c1cccc([N+](=O)[O-])c1	9.0	.	1.8	-13.3	7.5	-0.8
N#C/C(=C(/O)c1ccc(-c2cccc([N+](=O)[O-])c2)o1)c1nc2ccccc2s1	.	85.7*	.	3.3	28.9	.
Cc1csc(NC(=O)C2CCCO2)n1 (centres undefined)	1.2	-12.2	-3.6	14.3*	-1.7	-3.8
Cc1ncc([N+](=O)[O-])n1Cc1cccc2ccccc12	6.3	65.5*	4.1	-10.4	-2.7	10.2
Cc1ccc(Cc2c(C)nc3nc(SCC(=O)NCCCN4CCCCCC4)nn3c2C)cc1	-8.7	.	-13.8	20.8	-25.9	93.8*
Cc1ccccc1NC(=O)c1c(C)[nH]c(=S)c(C#N)c1-c1ccco1	1.1	-19.2	1.7	1.7	49.1*	16.2
NC(=O)c1ccc(N=Nc2c(O)c3ccccc3[nH]c2=O)cc1	-1.4	64.8*	-3.1	-1.9	2.0	-13.4
Cc1ccc([N+](=O)[O-])cc1NC(=O)Cc1cccs1	7.1	35.9	7.0	-2.6	23.2	54.1*
CCCCC(=O)Nc1ccc(C(=O)NNC(=O)CCCOc2ccc(Cl)cc2Cl)cc1	3.8	-10.4	8.3	-11.0	6.8	24.0
O=C(Nc1ccncc1)c1ccc(Cl)c(S(=O)(=O)N2CCc3ccccc32)c1	-12.2	.	-9.6	.	.	5.3
COc1ccc2c(c1)OC[C@H]1[C@H]2N2C(=O)c3cc(OC)c(OC)cc3NC(=O)[C@@]2(C)[C@H]1c1ccccc1	-3.7	.	6.6	.	.	46.2*
CCN1C(=O)[C@H]2[C@@H](c3ccc(C)cc3)N3C(=O)N(c4cccc(F)c4)C(=O)[C@@]3(C)[C@H]2C1=O	0.8	.	1.9	-13.8	-2.3	2.3
CCN(c1ccc(N=Cc2c(O)n(Cc3ccc(OC)cc3)c(=O)c3ccccc23)cc1)C(C)C	.	+	.	-24.2	-3.3	.
O=C(CN1C(=O)COc2ccccc21)N1CCCC1	8.0	.	6.6	9.8	2.1	-1.9
CN(C(=O)c1ccccc1F)C(c1ccccc1)c1ccccc1	-0.8	.	1.4	15.4	-7.9	11.7
Cc1c2ccccc2cc[n+]1CCCS(=O)(=O)[O-]	6.3	-2.9	-5.5	-3.6	1.6	1.9
Cc1cc[n+](-c2[nH]c(=O)sc2/C=N/N=C(\[O-])c2ccncc2)cc1C	-16.6	.	-15.3	13.8	25.9	-12.3
O=C(Nc1ccc2nc(-c3cccs3)[nH]c2c1)c1cccs1	-6.4	-16.0	-11.7	-7.7	8.7	-5.6
CCc1cccc2cc3c(N)c(C(=O)Nc4ccc(S(=O)(=O)N5CCCC5)cc4)sc3nc12	-2.4	81.0*	-4.7	-1.3	21.6	29.6
O=C(c1c(F)c(F)c(F)c(F)c1F)N1CCN(c2cccc(C(F)(F)F)c2)CC1	3.0	-16.8	1.0	-11.6	-4.7	-7.1
